From ChEMBL document CHEMBL4196130, “3-(2-Carboxyethyl)indole-2-carboxylic Acid Derivatives: Structural Requirements and Properties of Potent Agonists of the Orphan G Protein-Coupled Receptor GPR17” (J Med Chem, 2018)
Calls of active or inactive are those of the source. No cut-off for these calls is given here.

Key:
[1] = target: P2Y purinoceptor 6 (Homo sapiens) (UniProt Q15077); assay: Agonist activity at human P2Y6 receptor transfected in human 1321N1 cells assessed as induction of calcium mobilization after 30 mins in presence of UDP by fluo-4 dye based assay; type: functional, cell-based
Summary of the method: (§1)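 Calcium mobilization was measured in 1321N1 astrocytoma cells stably transfected with human P2Y1, P2Y2, P2Y4 or P2Y6 receptors, read on a Flexstation III microplate reader.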

[2] = target: P2Y purinoceptor 4 (Homo sapiens) (UniProt P51582); assay: Agonist activity at human P2Y4 receptor transfected in human 1321N1 cells assessed as induction of calcium mobilization after 30 mins in presence of UTP by fluo-4 dye based assay; type: functional, cell-based; summary of the method: as §1
[3] = target: T1, Uracil nucleotide/cysteinyl leukotriene receptor (Homo sapiens, UniProt Q13304); assay: Agonist activity at human GPR17 expressed in human 1321N1 cells assessed as induction of calcium mobilization after 1 hr by Oregon Green BAPTA-1/AM dye-based fluorescence assay; type: functional, cell-based
Summary of the method: (§2)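 Stably transfected 1321N1 astrocytoma cells were trypsin/EDTA-harvested, held 45 min at 37°C, then loaded 1 h at 25°C in KRH buffer pH 7.4 with 3 µM Oregon Green BAPTA-1/AM and 1% Pluronic F127, washed, and plated at ~16,000 cells/well. Fluorescence was read at 520 nm for 30 s after compound injection. Efficacy was expressed relative to the maximum given by 10 µM MDL 29,951. EC50 came from concentration-response curves, run for compounds exceeding 50% stimulation at 10 µM. At least three independent experiments, each in duplicate.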

[4] = target: P2Y purinoceptor 12 (Homo sapiens) (UniProt Q9H244); assay: Agonist activity at human P2Y12 receptor transfected in CHO cells assessed as induction of beta-arrestin translocation; type: functional, cell-based
Summary of the method: (§3)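 β-Arrestin translocation assays were run in CHO cells stably transfected with human P2Y12 or P2Y14 receptors.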

P2Y purinoceptor 2 = P2Y purinoceptor 2 (Homo sapiens, UniProt P41231); assay: Agonist activity at human P2Y2 receptor transfected in human 1321N1 cells assessed as induction of calcium mobilization after 30 mins in presence of UTP by fluo-4 dye based assay; type: functional, cell-based; summary of the method: as §1
[5] = target: T1, Uracil nucleotide/cysteinyl leukotriene receptor; assay: Agonist activity at human GPR17 expressed in human 1321N1 cells assessed as induction of calcium mobilization after 1 hr by Oregon Green BAPTA-1/AM dye-based fluorescence assay relative to MDL 29,951; type: functional, cell-based; summary of the method: as §2
[6] = target: T2, P2Y purinoceptor 14 (Homo sapiens) (UniProt Q15391); assay: Agonist activity at human P2Y14 receptor transfected in CHO cells assessed as induction of beta-arrestin translocation; type: functional, cell-based; summary of the method: as §3
T2 sequence (whole entry): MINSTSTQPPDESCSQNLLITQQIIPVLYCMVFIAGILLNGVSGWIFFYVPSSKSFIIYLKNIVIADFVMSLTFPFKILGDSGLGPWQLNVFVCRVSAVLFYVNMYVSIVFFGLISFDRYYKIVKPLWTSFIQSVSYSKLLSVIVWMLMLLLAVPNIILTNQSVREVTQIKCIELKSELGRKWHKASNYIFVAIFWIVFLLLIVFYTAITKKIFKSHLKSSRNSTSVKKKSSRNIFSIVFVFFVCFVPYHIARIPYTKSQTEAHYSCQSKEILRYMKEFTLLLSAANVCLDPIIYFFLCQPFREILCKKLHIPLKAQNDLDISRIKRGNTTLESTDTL

[7] = target: P2Y purinoceptor 1 (Homo sapiens) (UniProt P47900); assay: Agonist activity at human P2Y1 receptor transfected in human 1321N1 cells assessed as induction of calcium mobilization after 30 mins in presence of ADP by fluo-4 dye based assay; type: functional, cell-based; summary of the method: as §1
[8] = target: T1, Uracil nucleotide/cysteinyl leukotriene receptor; assay: Agonist activity at human GPR17 expressed in human 1321N1 cells assessed as induction of calcium mobilization at >30 uM after 1 hr by Oregon Green BAPTA-1/AM dye-based fluorescence assay relative to control; type: functional, cell-based
[9] = target: T1, Uracil nucleotide/cysteinyl leukotriene receptor; assay: Antagonist activity at human GPR17 expressed in human 1321N1 cells assessed as inhibition of MDL 29,951-induced calcium mobilization after 1 hr by Oregon Green BAPTA-1/AM dye-based fluorescence assay; type: functional, cell-based
Summary of the method: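 Oregon Green BAPTA-1/AM calcium assay in hGPR17-1321N1 cells (1 h dye loading at 25°C in KRH buffer pH 7.4). Full inhibition curves were run for potent antagonists. Fluorescence was read at 520 nm.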

[10] = target: T1, Uracil nucleotide/cysteinyl leukotriene receptor; assay: Antagonist activity at human GPR17 expressed in human 1321N1 cells assessed as inhibition of MDL 29,951-induced calcium mobilization at 30 uM after 1 hr by Oregon Green BAPTA-1/AM dye-based fluorescence assay relative to control
[11] = target: T1, Uracil nucleotide/cysteinyl leukotriene receptor; assay: Agonist activity at human GPR17 expressed in human 1321N1 cells assessed as induction of calcium mobilization at >10 uM after 1 hr by Oregon Green BAPTA-1/AM dye-based fluorescence assay relative to control; type: functional, cell-based
[12] = target: T1, Uracil nucleotide/cysteinyl leukotriene receptor; assay: Agonist activity at human GPR17 expressed in human 1321N1 cells assessed as induction of calcium mobilization at >100 uM after 1 hr by Oregon Green BAPTA-1/AM dye-based fluorescence assay relative to control; type: functional, cell-based

T1 sequence (Q13304 whole entry): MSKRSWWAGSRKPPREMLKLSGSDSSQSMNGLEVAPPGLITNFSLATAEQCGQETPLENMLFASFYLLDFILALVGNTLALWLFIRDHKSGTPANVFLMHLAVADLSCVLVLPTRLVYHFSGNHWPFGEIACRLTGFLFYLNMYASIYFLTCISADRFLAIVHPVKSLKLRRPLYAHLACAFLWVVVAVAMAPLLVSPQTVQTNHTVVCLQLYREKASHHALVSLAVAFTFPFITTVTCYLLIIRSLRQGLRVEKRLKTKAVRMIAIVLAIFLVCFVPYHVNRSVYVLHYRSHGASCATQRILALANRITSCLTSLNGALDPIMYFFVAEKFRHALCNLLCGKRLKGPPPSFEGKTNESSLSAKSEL
Chain of P2Y purinoceptor 2 (P41231 whole entry): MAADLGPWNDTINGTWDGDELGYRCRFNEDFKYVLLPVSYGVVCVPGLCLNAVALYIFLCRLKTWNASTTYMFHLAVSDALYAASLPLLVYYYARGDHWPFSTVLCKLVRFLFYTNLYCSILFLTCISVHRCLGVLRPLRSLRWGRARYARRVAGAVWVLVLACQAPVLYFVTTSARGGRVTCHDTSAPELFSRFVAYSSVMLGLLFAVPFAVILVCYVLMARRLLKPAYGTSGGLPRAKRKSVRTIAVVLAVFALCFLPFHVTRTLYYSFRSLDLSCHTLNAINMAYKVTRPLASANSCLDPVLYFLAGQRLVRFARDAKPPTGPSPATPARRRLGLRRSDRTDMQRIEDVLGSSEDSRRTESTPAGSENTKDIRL
Chain of P2Y purinoceptor 1 (Homo sapiens) (P47900 whole entry): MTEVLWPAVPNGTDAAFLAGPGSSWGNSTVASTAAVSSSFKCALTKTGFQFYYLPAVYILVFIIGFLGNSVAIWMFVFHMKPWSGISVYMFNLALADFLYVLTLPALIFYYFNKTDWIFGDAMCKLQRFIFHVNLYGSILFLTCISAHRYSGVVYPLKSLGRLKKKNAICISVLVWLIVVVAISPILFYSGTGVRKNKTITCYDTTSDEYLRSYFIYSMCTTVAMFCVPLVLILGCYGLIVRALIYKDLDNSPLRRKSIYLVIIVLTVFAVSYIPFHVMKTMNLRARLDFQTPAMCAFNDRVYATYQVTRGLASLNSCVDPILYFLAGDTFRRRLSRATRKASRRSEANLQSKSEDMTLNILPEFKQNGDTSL
Chain of P2Y purinoceptor 6 (Homo sapiens) (Q15077 whole entry): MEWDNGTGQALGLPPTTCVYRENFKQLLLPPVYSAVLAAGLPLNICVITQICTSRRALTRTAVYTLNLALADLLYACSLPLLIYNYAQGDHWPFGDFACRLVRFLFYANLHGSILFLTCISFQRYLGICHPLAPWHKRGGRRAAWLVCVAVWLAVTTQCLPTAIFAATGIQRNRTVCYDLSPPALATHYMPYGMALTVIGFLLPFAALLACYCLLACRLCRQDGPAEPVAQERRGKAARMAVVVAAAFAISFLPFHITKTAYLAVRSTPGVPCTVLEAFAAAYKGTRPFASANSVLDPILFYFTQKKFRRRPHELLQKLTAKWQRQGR
Chain of P2Y purinoceptor 12 (Homo sapiens) (Q9H244 whole entry): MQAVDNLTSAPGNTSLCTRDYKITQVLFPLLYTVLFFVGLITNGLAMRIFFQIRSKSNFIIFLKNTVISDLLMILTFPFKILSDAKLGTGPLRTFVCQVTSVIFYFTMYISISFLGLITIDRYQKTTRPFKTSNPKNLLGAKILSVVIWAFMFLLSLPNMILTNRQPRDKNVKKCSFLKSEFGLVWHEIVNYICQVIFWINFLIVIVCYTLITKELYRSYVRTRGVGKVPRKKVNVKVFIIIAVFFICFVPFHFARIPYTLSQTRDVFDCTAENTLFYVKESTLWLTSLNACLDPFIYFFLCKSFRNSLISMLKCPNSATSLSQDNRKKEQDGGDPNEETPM
Chain of P2Y purinoceptor 4 (Homo sapiens) (P51582 whole entry): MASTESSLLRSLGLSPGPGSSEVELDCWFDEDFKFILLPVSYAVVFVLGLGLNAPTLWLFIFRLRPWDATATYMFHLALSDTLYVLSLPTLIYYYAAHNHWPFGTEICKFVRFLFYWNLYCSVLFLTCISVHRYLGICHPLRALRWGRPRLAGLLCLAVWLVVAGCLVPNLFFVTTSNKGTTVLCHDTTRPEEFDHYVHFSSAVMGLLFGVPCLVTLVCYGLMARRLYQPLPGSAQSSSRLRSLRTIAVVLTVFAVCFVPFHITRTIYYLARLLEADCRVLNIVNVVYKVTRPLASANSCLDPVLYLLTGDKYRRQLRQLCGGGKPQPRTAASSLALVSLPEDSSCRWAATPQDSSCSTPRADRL

| EC50 [3] | Emax [5] | SMILES | other results |
| --- | --- | --- | --- |
| 0.0321 µM | 122% | O=C(O)CCc1c(C(=O)O)[nH]c2cc(I)cc(F)c12 | Activity [1]: inactive; Activity [2]: inactive; Activity [4]: inactive; Activity (P2Y purinoceptor 2): inactive; Activity [6]: inactive; Activity [7]: inactive |
| 0.117 µM | 77% | CCCCCCCCOc1cc(Cl)c2c(CCC(=O)O)c(C(=O)O)[nH]c2c1 |  |
| > 30 µM |  | CC(C)c1ccc2[nH]c(C(=O)O)c(CCC(=O)O)c2c1 | Activity [8]: 6% |
|  |  | O=C(O)Cc1c[nH]c2ccc(O)cc12 | Activity [8]: 1%; IC50 [9]: > 30 µM; inhibition [10]: 7% |
| > 10 µM |  | CCCCCCOc1cc(Cl)cc2[nH]c(C(=O)O)c(CCC(=O)O)c12 | Activity [11]: 40% |
| 0.624 µM | 100% | O=C(O)CCc1c(C(=O)O)[nH]c2cc(F)cc(Br)c12 |  |
| > 30 µM |  | O=C(O)CCc1c(C(=O)O)[nH]c2cc(Cl)c(Cl)cc12 | Activity [8]: 11% |
|  | 83% | O=C(O)CCc1c(C(=O)O)[nH]c2cc(-c3ccccc3)ccc12 |  |
| 4.98 µM | 80% | O=C(O)CCc1c(C(=O)O)[nH]c2cc(Cc3ccccc3)ccc12 |  |
| > 30 µM |  | COc1ccc2[nH]c(C(=O)O)c(CCC(=O)O)c2c1 | Activity [8]: 5% |
| 14.4 µM | 57% | O=C(O)CCc1c(C(=O)O)[nH]c2c(F)c(-c3ccco3)ccc12 |  |
| > 30 µM |  | O=C(O)CCc1c(C(=O)O)[nH]c2ccccc12 | Activity [8]: 8% |
| > 100 µM |  | O=C(O)CCc1c(C(=O)O)[nH]c2cccc(-c3ccccc3)c12 | Activity [12]: 3% |
| 0.423 µM | 92% | O=C(O)CCc1c(C(=O)O)[nH]c2cc(-c3ccc(F)cc3)cc(Cl)c12 |  |
| 4.02 µM | 48% | O=C(O)CCc1c(C(=O)O)[nH]c2cc(-c3ccc(F)cc3)ccc12 |  |
| > 100 µM |  | O=C(O)CCc1c(C(=O)O)[nH]c2c(Cl)c(Cl)ccc12 | Activity [12]: 5% |
| 4.83 µM | 98% | O=C(O)CCc1c(C(=O)O)[nH]c2c(F)c(Br)ccc12 |  |
| > 100 µM |  | COc1ccc2c(CCC(=O)O)c(C(=O)O)[nH]c2c1 | Activity [12]: 35%; IC50 [9]: 8.4 µM |
| 15.1 µM | 76% | Cc1cc(C)c2c(CCC(=O)O)c(C(=O)O)[nH]c2c1 |  |
| 0.27 µM | 100% | O=C(O)CCc1c(C(=O)O)[nH]c2cc(Oc3ccccc3)ccc12 |  |
| > 30 µM |  | O=C(O)CCc1c(C(=O)O)[nH]c2ccc(F)cc12 | Activity [8]: 9% |
| > 30 µM |  | O=C(O)CCc1c(C(=O)O)[nH]c2c(Cl)cc(Cl)c(Cl)c12 | Activity [8]: 16% |
| 0.103 µM | 98% | CCCCCOc1cc(Cl)c2c(CCC(=O)O)c(C(=O)O)[nH]c2c1 |  |
| > 100 µM |  | O=C(O)CCc1c(C(=O)O)[nH]c2c(F)c(-c3ccc(F)cc3)ccc12 |  |
